Laboratory results taken from ChEMBL document CHEMBL1125690, “Quinazoline antifolate thymidylate synthase inhibitors: heterocyclic benzoyl ring modifications” (J Med Chem, 1991).
pIC50: −log10 of the molar value.

Columns and labels:
[1] = tested on: L1210; assay: In vitro inhibition of L1210 cell growth in culture.; assay type: functional, cell-based; conditions: Mus musculus
How it was run: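 L1210 mouse leukaemia cells grown in culture. The value reported is the IC50 for inhibition of cell growth.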

[2] = molecular target: Thymidylate synthase (Mus musculus, UniProt P07607); assay: In vitro inhibition of partially purified L1210 thymidylate synthase (TS).
Thymidylate synthase, sequence (P07607 whole entry): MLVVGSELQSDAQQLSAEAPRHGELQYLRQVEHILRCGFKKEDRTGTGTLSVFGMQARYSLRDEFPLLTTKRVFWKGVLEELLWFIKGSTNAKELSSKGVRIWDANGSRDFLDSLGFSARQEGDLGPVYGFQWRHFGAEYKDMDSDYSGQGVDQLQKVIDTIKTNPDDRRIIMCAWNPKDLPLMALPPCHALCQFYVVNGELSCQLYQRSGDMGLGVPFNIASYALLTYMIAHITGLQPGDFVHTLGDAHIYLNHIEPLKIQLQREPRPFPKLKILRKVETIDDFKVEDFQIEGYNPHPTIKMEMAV

| Compound | pIC50 [1] | pIC50 [2] |
| --- | --- | --- |
| CCN(Cc1ccc2nc(C)nc(O)c2c1)c1nnc(C(=O)N[C@H](CCC(=O)O)C(=O)O)s1 | 5.62 | 6.03 |
| CCN(Cc1ccc2nc(CF)nc(O)c2c1)c1ccc(C(=O)N[C@H](CCC(=O)O)C(=O)O)s1 | 6.96 | 6.03 |
| C#CCN(Cc1ccc2nc(C)nc(O)c2c1)c1cnc(C(=O)N[C@H](CCC(=O)O)C(=O)O)s1 | 8.10 | 6.64 |
| CN(Cc1ccc2nc(CF)nc(O)c2c1)c1ccc(C(=O)N[C@H](CCC(=O)O)C(=O)O)s1 | 7.80 | 5.87 |
| CCN(Cc1ccc2nc(C)nc(O)c2c1)c1ncc(C(=O)N[C@H](CCC(=O)O)C(=O)O)s1 | 6.05 | 6.12 |
| Cc1nc(O)c2cc(CN(CCF)c3ccc(C(=O)N[C@H](CCC(=O)O)C(=O)O)s3)ccc2n1 | 7.00 | 6.26 |
| C=CCN(Cc1ccc2nc(C)nc(O)c2c1)c1ccc(C(=O)N[C@H](CCC(=O)O)C(=O)O)s1 | 7.24 | 5.77 |
| Cc1nc(O)c2cc(CNc3ccc(C(=O)N[C@H](CCC(=O)O)C(=O)O)s3)ccc2n1 | 5.52 | 4.61 |
| Cc1nc(O)c2cc(CNc3cnc(C(=O)N[C@H](CCC(=O)O)C(=O)O)s3)ccc2n1 | 6.55 | 5.15 |
| CCCN(Cc1ccc2nc(C)nc(O)c2c1)c1ccc(C(=O)N[C@H](CCC(=O)O)C(=O)O)s1 | 6.40 | 5.73 |
| Cc1nc(O)c2cc(CN(C)c3ccc(C(=O)N[C@H](CCC(=O)O)C(=O)O)s3)ccc2n1 | 8.15 |  |
| CCN(Cc1ccc2nc(C)nc(O)c2c1)c1cnc(C(=O)N[C@H](CCC(=O)O)C(=O)O)s1 | 8.10 | 6.64 |
| Cc1nc2ccc(CN(C)c3ccc(C(=O)N[C@@H](CCC(=O)O)C(=O)O)cc3)cc2c(=O)[nH]1 |  | 6.60 |
| C=CCN(Cc1ccc2nc(C)[nH]c(=O)c2c1)c1ccc(C(=O)N[C@@H](CCC(=O)O)C(=O)O)nc1 | 6.89 | 6.12 |
| Cc1nc2ccc(CN(C)c3ccc(C(=O)N[C@@H](CCC(=O)O)C(=O)O)cn3)cc2c(=O)[nH]1 | 5.80 | 5.37 |
| Cc1nc(O)c2cc(CN(CCCO)c3cnc(C(=O)N[C@H](CCC(=O)O)C(=O)O)s3)ccc2n1 | 7.22 | 5.76 |
| CCN(Cc1ccc2nc(C)nc(O)c2c1)c1ccc(C(=O)N[C@H](CCC(=O)O)C(=O)O)s1 | 7.80 | 6.24 |
| Cc1nc(O)c2cc(CN(CC#N)c3ccc(C(=O)N[C@H](CCC(=O)O)C(=O)O)s3)ccc2n1 | 6.70 | 5.51 |

| Compound | pIC50 [1] | pIC50 [2] |
| --- | --- | --- |
| Cc1nc(O)c2cc(CN(CCO)c3cnc(C(=O)N[C@H](CCC(=O)O)C(=O)O)s3)ccc2n1 | 7.70 | 6.38 |
| CN(Cc1ccc2nc(CO)nc(O)c2c1)c1ccc(C(=O)N[C@H](CCC(=O)O)C(=O)O)s1 | 6.11 | 5.87 |
| CN(Cc1ccc2nc(CO)nc(O)c2c1)c1cnc(C(=O)N[C@H](CCC(=O)O)C(=O)O)s1 | 6.52 | 6.31 |
| Cc1nc2ccc(CN(C)c3cnc(C(=O)N[C@@H](CCC(=O)O)C(=O)O)nc3)cc2c(=O)[nH]1 | 5.85 | 5.63 |
| CCN(Cc1ccc2nc(C)[nH]c(=O)c2c1)c1ccc(C(=O)N[C@@H](CCC(=O)O)C(=O)O)nc1 | 6.19 | 6.82 |
| C#CCN(Cc1ccc2nc(C)nc(O)c2c1)c1ccc(C(=O)N[C@H](CCC(=O)O)C(=O)O)s1 | 7.22 | 6.36 |
| Cc1nc(O)c2cc(CN(CCF)c3cnc(C(=O)N[C@H](CCC(=O)O)C(=O)O)s3)ccc2n1 | 7.70 | 6.72 |
| CCN(Cc1ccc2nc(CO)nc(O)c2c1)c1ccc(C(=O)N[C@H](CCC(=O)O)C(=O)O)s1 | 5.57 | 5.99 |
| CCN(Cc1ccc2nc(CF)nc(O)c2c1)c1cnc(C(=O)N[C@H](CCC(=O)O)C(=O)O)s1 | 7.00 | 6.66 |
| Cc1nc(O)c2cc(CN(CCO)c3ccc(C(=O)N[C@H](CCC(=O)O)C(=O)O)s3)ccc2n1 | 7.00 | 5.92 |
| Cc1nc2ccc(CN(C)c3ccc(C(=O)N[C@@H](CCC(=O)O)C(=O)O)nc3)cc2c(=O)[nH]1 | 6.80 | 6.46 |
| C=CCN(Cc1ccc2nc(C)nc(O)c2c1)c1cnc(C(=O)N[C@H](CCC(=O)O)C(=O)O)s1 | 7.89 | 5.97 |
| Cc1nc2ccc(CN(CCF)c3ccc(C(=O)N[C@@H](CCC(=O)O)C(=O)O)nc3)cc2c(=O)[nH]1 | 6.85 | 6.80 |
| CCN(Cc1ccc2nc(C)[nH]c(=O)c2c1)c1ccc(C(=O)N[C@@H](CCC(=O)O)C(=O)O)cc1 |  | 6.59 |
| C#CCN(Cc1ccc2nc(C)[nH]c(=O)c2c1)c1ccc(C(=O)N[C@@H](CCC(=O)O)C(=O)O)nc1 | 7.22 | 7.40 |
| Cc1nc(O)c2cc(CN(C)c3cnc(C(=O)N[C@H](CCC(=O)O)C(=O)O)s3)ccc2n1 | 8.22 | 6.38 |
| Cc1nc(O)c2cc(CN(CCCO)c3ccc(C(=O)N[C@H](CCC(=O)O)C(=O)O)s3)ccc2n1 | 5.52 | 5.47 |
| O=C(O)CC[C@@H](NC(=O)c1ccc(N(CCF)Cc2ccc3nc(CF)nc(O)c3c2)s1)C(=O)O | 6.17 | 5.97 |
